The values below come from ChEMBL document CHEMBL1125028, “Resolved pyrrolidine, piperidine, and perhydroazepine analogues of the muscarinic agent N-methyl-N-(1-methyl-4-pyrrolidino-2-butynyl)acetamide” (J Med Chem, 1990).

For experiment [1], the species on record is Cavia porcellus. Put plainly: Maximum contractile response in guinea pig ileum relative to that elicited by carbachol was determined. In kind it is functional. The method, boiled down:
(§1)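 Guinea pig ileum in Tyrode solution (pH 7.4) with 0.3 mM hexamethonium, 37 °C; isotonic contractions recorded at 1 g tension. Cumulative concentration-response curves built with agonist concentration stepped by a factor of 2.15. Maximal response expressed relative to carbachol. Antagonism tested at no fewer than four antagonist concentrations. Means ± SE over the number of ileal preparations.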

For experiment [2], the target named is Muscarinic acetylcholine receptor. Put plainly: Compound was tested for its potency against Muscarinic acetylcholine receptor in guinea pig ileum. Format: functional, tissue-based, Cavia porcellus.
Experiment [3] can be described thus: Inhibition of specific binding of [3H]NMS to Muscarinic acetylcholine receptor in rat cerebral cortex by using competitive binding assay. Format: tissue-based. The method, boiled down: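 Male Sprague–Dawley rat (200–300 g) cortex homogenized in 50 mM Na/K phosphate pH 7.4, spun 30000g 10 min, resuspended at 10 mg wet tissue/mL. Incubated with 0.3 nM (-)-[3H]NMS and test ligand, 30 min at 30 °C; filtration assay. […] IC50 by one-site nonlinear fit, converted to Ki by Cheng–Prusoff. Three determinations in triplicate.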

The target in experiment [4] is Muscarinic acetylcholine receptor. Kind of experiment: (§2) Dissociation constant towards Muscarinic acetylcholine receptor in guinea pig ileum. In kind it is tissue-based, Cavia porcellus. The method, boiled down:
as §1

Experiment [5] is filed under the species Cavia porcellus. Put plainly: Slope of schild plot in guinea pig ileum was determined. In kind it is functional. The procedure, abridged: as §1
Experiment [6] has as its target Muscarinic acetylcholine receptor. The experiment is described as §2. Format: tissue-based, Cavia porcellus. This is another data set of the same source.

As usually defined, the EC50 is the concentration giving half of the maximal effect. Higher therefore signals weaker potency. The term Ki denotes a dissociation constant, usually derived from enzyme kinetics or from competition with a known ligand. The term Kd denotes the concentration at which binding is half-saturated. A low value points to a tighter complex. `CC(=O)N1CCCC1C#CC[N+](C)(C)C` (racemic) had an Emax in experiment [1] of 0.8. In experiment [2], this molecule displayed a concentration for a half-maximal effect (EC50) of 7.5 µM. Moreover, in experiment [3], the Ki was 6.1 µM. This molecule also displayed a Kd in experiment [4] of 49.5 µM.

In the case of `C[N+](C)(C)CCOC(N)=O.[Cl-]` [CARBACHOL], the Emax in experiment [1] came to 1.

`CC(=O)N1CCCCC[C@H]1C#CCN1CCCC1`: the “Slope of Schild plot” value in experiment [5] worked out at 1.17. Also, the Emax in experiment [1] is 0. The affinity in experiment [3], expressed as Ki, was 2.07 µM. Also, in experiment [6], the Kd is 7.85 µM.

Turning to `CC(=O)N1CCCCCC1C#CCN1CCCC1` (racemic), the “Slope of Schild plot” value in experiment [5] turned out to be 1.17. Also, the Emax in experiment [1] is listed as 0. Also, the Ki in experiment [3] came out at 0.082 µM. The same molecule returned a Kd in experiment [6] of 0.11 µM.

Consider `CC(=O)N1CCCCC1C#CCN1CCCC1` (racemic), for which the “Slope of Schild plot” value in experiment [5] was found to be 0.88. In experiment [1], this molecule yielded an Emax of 0. Further, the inhibitory constant (Ki) in experiment [3] amounted to 0.044 µM. For the same molecule, in experiment [6], the dissociation constant Kd was found to be 0.097 µM.

Turning to `CC(=O)N1CCC[C@H]1C#CCN1CCCC1`, the “Slope of Schild plot” value in experiment [5] came out at 0.8. Further, the Emax in experiment [1] worked out at 0. Moreover, the inhibitory constant (Ki) in experiment [3] came to 5.16 µM. Also, the equilibrium dissociation constant (Kd) in experiment [6] amounted to 16.01 µM.

For the molecule `CC(=O)N1CCCC[C@H]1C#CCN1CCCC1`, the “Slope of Schild plot” value in experiment [5] was 0.99. In experiment [3], this molecule gave an inhibition constant (Ki) of 1.48 µM. Moreover, the Kd in experiment [6] is 6.32 µM.

Turning to `CC(=O)N1CCCCC1C#CC[N+](C)(C)C` (racemic), the Emax in experiment [1] was determined as 0.75. This molecule also had an EC50 in experiment [2] of 2.8 µM. Further, affinity in experiment [3] was put at a Ki of 0.75 µM.

Turning to `CC(=O)N1CCCCCC1C#CC[N+](C)(C)C` (racemic), the “Slope of Schild plot” value in experiment [5] is recorded as 1.03. This molecule also yielded a Ki in experiment [3] of 1.23 µM. Moreover, in experiment [6], the dissociation constant (Kd) came out at 3.55 µM.

`CC(=O)N1CCCC1C#CCN1CCCC1` (racemic): in experiment [5], the “Slope of Schild plot” value came out at 0.9. This molecule also had an Emax in experiment [1] of 0. For the same molecule, the Ki in experiment [3] was determined as 0.67 µM. Moreover, the Kd in experiment [6] is 1.4 µM.

Take `CC(=O)N1CCCCC[C@@H]1C#CCN1CCCC1`: the “Slope of Schild plot” value in experiment [5] is 1.27. The same molecule showed an Emax in experiment [1] of 0. The Ki in experiment [3] turned out to be 0.042 µM. Moreover, the Kd in experiment [6] amounted to 0.161 µM.

For the molecule `CC(=O)N(C)[C@H](C)C#CCN1CCCC1`, the Emax in experiment [1] was 0.83. The same molecule showed an EC50 in experiment [2] of 0.094 µM. This molecule also came in with a Kd in experiment [6] of 0.2 µM.

Consider `CC(=O)N1CCCCCC1C#CCN(C)C` (racemic), for which, in experiment [5], the “Slope of Schild plot” value is 1.1. This molecule displayed an Emax in experiment [1] of 0. The molecule further showed a Ki in experiment [3] of 2.9 µM. The Kd in experiment [6] is 7 µM.

With `CC(=O)N1CCCC[C@@H]1C#CCN1CCCC1`, in experiment [5], the “Slope of Schild plot” value was found to be 0.86. Affinity in experiment [3] was put at a Ki of 0.016 µM. The Kd in experiment [6] turned out to be 0.08 µM.

As for `CC(=O)N1CCCCC1C#CCN(C)C` (racemic), the “Slope of Schild plot” value in experiment [5] was determined as 0.9. In experiment [1], this molecule yielded an Emax of 0. This molecule came in with a Ki in experiment [3] of 2.26 µM. In experiment [6], this molecule showed a Kd of 8.3 µM.

As for `CC(=O)N(C)[C@@H](C)C#CCN1CCCC1`, the equilibrium dissociation constant (Kd) in experiment [6] amounted to 3.23 µM.

As to `CC(=O)N1CCCC1C#CCN(C)C` (racemic), the Emax in experiment [1] is reported as 0. In experiment [3], this molecule displayed an inhibitory constant (Ki) of 25.4 µM. The molecule also had a Kd in experiment [6] of 125 µM.

For `CC(=O)N1CCC[C@@H]1C#CCN1CCCC1`, the “Slope of Schild plot” value in experiment [5] is given as 1.05. Also, the Emax in experiment [1] turned out to be 0. The molecule further returned a Ki in experiment [3] of 0.41 µM. Besides, the equilibrium dissociation constant (Kd) in experiment [6] came to 1.16 µM.
